This note sets out measurements from ChEMBL document CHEMBL1130351, “Nonclassical 2,4-diamino-5-aryl-6-ethylpyrimidine antifolates: activity as inhibitors of dihydrofolate reductase from Pneumocystis carinii and Toxoplasma gondii and as antitumor agents” (J Med Chem, 1997).

The target of test [1] is T1, Bifunctional dihydrofolate reductase-thymidylate synthase (Toxoplasma gondii, UniProt Q07422).
T1 sequence (Q07422 whole entry): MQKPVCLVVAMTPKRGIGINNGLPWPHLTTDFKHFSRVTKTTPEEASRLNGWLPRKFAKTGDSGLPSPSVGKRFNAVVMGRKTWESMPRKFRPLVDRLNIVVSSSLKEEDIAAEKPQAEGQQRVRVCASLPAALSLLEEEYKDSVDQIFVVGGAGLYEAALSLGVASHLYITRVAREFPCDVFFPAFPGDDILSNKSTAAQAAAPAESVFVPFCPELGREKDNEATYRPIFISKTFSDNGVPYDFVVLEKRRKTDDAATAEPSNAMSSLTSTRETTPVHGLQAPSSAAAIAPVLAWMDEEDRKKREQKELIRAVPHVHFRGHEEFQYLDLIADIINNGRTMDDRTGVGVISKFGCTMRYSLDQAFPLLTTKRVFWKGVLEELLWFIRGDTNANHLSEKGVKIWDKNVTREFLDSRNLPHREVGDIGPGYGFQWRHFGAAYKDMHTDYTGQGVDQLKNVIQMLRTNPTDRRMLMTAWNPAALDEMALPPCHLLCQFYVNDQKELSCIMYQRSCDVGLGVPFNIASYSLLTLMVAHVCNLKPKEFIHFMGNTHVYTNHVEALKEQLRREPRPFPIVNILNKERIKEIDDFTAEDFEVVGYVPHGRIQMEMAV
Kind of test: Inhibitory activity against Dihydrofolate reductase from Toxoplasma gondii was evaluated using 90 uM dihydrofolic acid as substrate.

For test [2], the system named is Mus musculus. Nature of the test: Antitumor activity expressed as a ratio of tumor volumes of test (T) animals compared to control (C) animals(100) at a dose of 12.5 mg/kg/day. In kind it is functional. An outline of the steps: (§1)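 BDF1 female mice in groups of 5 received 10^6 M5076 cells im into the left leg on day 0. Drug was dissolved in 10-20% DMSO in arachis oil and given ip daily on days 1-17; controls got vehicle only. Tumor volumes were measured on days 12, 16, 20 and 24. T/C = test/control tumor volume ×100.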

The test system of test [3] is Mus musculus. Nature of the test: Number of M5076 reticulum cell sarcoma bearing mice survived among the tested (5) on day 24 after treating with compound dose of 12.5 mg/Kg/day. It counts as functional. An outline of the steps: as §1
Test [4] concerns Mus musculus. Nature of the test: Antitumor activity expressed as a ratio of tumor volumes of test (T) animals compared to control (C) animals(100) at a dose of 25 mg/kg/day. In kind it is functional. The gist of the method: as §1
Test [5] deals with Mus musculus. Kind of test: Number of M5076 reticulum cell sarcoma bearing mice survived among the tested (5) on day 24 after treating with compound dose of 25 mg/Kg/day. It counts as functional. An outline of the steps:
as §1

Test [6] has as its system Mus musculus. Kind of test: Number of M5076 reticulum cell sarcoma bearing mice survived among the tested (5) on day 24 after treating with compound dose of 3.125 mg/Kg/day. In kind it is functional. The gist of the method:
as §1

Test [7] concerns Mus musculus. Nature of the test: Antitumor activity expressed as a ratio of tumor volumes of test (T) animals compared to control (C) animals(100) at a dose of 3.125 mg/kg/day. It counts as functional. An outline of the steps: as §1

pIC50: −log10 of the molar value.

As for `CCc1nc(N)nc(N)c1-c1ccc(N(C)Cc2ccc(C(=O)NC)cc2)c([N+](=O)[O-])c1`, in test [1], the pIC50 is 8.13. Besides, the T/C with Mus musculus [2] amounted to 15%. Besides, the Survivors in the test with Mus musculus [3] came out at 5.

On to `CCOC(=O)CCC(NC(=O)c1ccc(CNc2ccc(-c3c(N)nc(N)nc3CC)cc2[N+](=O)[O-])cc1)C(=O)OCC` (stereo not drawn), for which, in test [1], the pIC50 is 8.15.

`CCc1nc(N)nc(N)c1-c1ccc(N(C)Cc2ccc(C(=O)O)cc2)c([N+](=O)[O-])c1`: the pIC50 in test [1] is 8.51. Moreover, the T/C in the test on Mus musculus [2] worked out at 100%. In the test with Mus musculus [3], the Survivors was 5.

`CCc1nc(N)nc(N)c1-c1ccc(NCc2ccc(C(=O)N(C)C)cc2)c([N+](=O)[O-])c1`: in test [1], the pIC50 was 8.10.

The compound `CCc1nc(N)nc(N)c1-c1ccc(NCc2ccc(S(N)(=O)=O)cc2)c([N+](=O)[O-])c1` had a pIC50 in test [1] of 8.24.

As for `CCc1nc(N)nc(N)c1-c1ccc(NCc2ccc(C(=O)NC(CCC(=O)O)C(=O)O)cc2)c([N+](=O)[O-])c1` (stereo not drawn), the pIC50 in test [1] was 8.21.

As for `CCc1nc(N)nc(N)c1-c1ccc(NCc2ccc(C(=O)N3CCCCC3)cc2)c([N+](=O)[O-])c1`, the pIC50 in test [1] was 6.85. Against the preceding compound, the pIC50 is 1.36 log units lower.

Turning to `CCc1nc(N)nc(N)c1-c1ccc(N(C)Cc2ccc(C3=NC(C)(C)CO3)cc2)c([N+](=O)[O-])c1`, in test [1], the pIC50 was 7.85. Against the preceding compound, the pIC50 is 1.00 log units higher.

As for `CCc1nc(N)nc(N)c1-c1ccc(NCc2ccc(C(=O)O)cc2)c([N+](=O)[O-])c1`, the pIC50 in test [1] was 8.74.

On to `CCc1nc(N)nc(N)c1-c1ccc(NCc2ccc(C(=O)NC)cc2)c([N+](=O)[O-])c1`, for which, in test [1], the pIC50 is 8.37.

In the case of `CCc1nc(N)nc(N)c1-c1ccc(NCc2ccc(C3OCCO3)cc2)c([N+](=O)[O-])c1`, the pIC50 in test [1] is 7.82.

With `CCc1nc(N)nc(N)c1-c1ccc(NCc2ccc(C(N)=O)cc2)c([N+](=O)[O-])c1`, the pIC50 in test [1] was 8.43. This pIC50 is 0.61 log units higher than that of the compound before.

On to `CCc1nc(N)nc(N)c1-c1ccc(N(C)Cc2ccccc2)c([N+](=O)[O-])c1`, for which the T/C with Mus musculus [4] came out at 37%. Moreover, in the test on Mus musculus [5], the Survivors was 5.

For `CCc1nc(N)nc(N)c1-c1ccc(NCc2ccccc2)c([N+](=O)[O-])c1`, the pIC50 in test [1] was 7.72.

Take `CN(Cc1cnc2nc(N)nc(N)c2n1)c1ccc(C(=O)N[C@@H](CCC(=O)O)C(=O)O)cc1` [METHOTREXATE]: the Survivors with Mus musculus [6] is listed as 5. The T/C in the test on Mus musculus [7] came out at 92%.

In the case of `Cc1nc(N)nc(N)c1-c1ccc(Cl)c(Cl)c1` [METOPRINE], the Survivors with Mus musculus [6] came out at 1. Moreover, the T/C in the test with Mus musculus [7] was below 8%.

The term pIC50 denotes −log10 of the IC50, conventionally taken in molar units. Higher therefore signals a small IC50. What is called T/C is the ratio of treated to control.
